Legend:
caspase-1 = target: T1, caspase-1 (Homo sapiens, UniProt P29466); assay: Caspase-1 inhibition assay, cleavage of fluorogenic substrate YVAD-AFC; type: biochemical; details: for remaining activity at 100 µM: read-out: Enzyme activity (% at 100 μM)
T1 sequence (P29466 120-297 limits assumed): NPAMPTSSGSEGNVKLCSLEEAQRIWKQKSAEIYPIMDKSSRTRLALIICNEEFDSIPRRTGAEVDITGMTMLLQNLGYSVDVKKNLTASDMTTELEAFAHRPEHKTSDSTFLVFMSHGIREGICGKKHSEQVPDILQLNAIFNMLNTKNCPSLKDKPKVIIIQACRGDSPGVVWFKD
T1 sequence (P29466 317-404 limits assumed): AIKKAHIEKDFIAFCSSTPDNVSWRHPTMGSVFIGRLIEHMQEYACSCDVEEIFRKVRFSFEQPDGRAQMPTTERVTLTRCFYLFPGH
Summary of the method: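 Fluorogenic caspase-1 assay: cleavage of YVAD-AFC releases free AFC, followed as a time course of fluorescence increase (Ex/Em 400/505 nm) and compared with an untreated control. Test compounds were run as 10-dose, 3-fold serial dilutions starting at 100 μM or 10 μM to give IC50. Residual activity at 100 μM is reported as % enzyme activity.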

U937 cells = assay: U937 cell growth inhibition / cell viability by MTT assay; type: cell-based, human; details: lowest concentrations (range 1 nM to 100 μM), 48 h
Summary of the method: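 Human U937 cells were grown in RPMI 1640 with 10% FBS, penicillin and streptomycin at 37 °C in 5% CO2. They were seeded at 10000 cells/well and exposed to test compound at 1 nM–100 μM for 48 h, with matched DMSO-only controls. MTT (0.1 mg/well) was added for 4 h at 37 °C, then cells were lysed and A595 read. Viability is % of control (100%), mean of three independent experiments.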

IC50 (caspase-1) [µM]	remaining activity at 100 µM (caspase-1) [%]	Compound	cytotoxic effect (U937 cells)
53.5	40.5	O=C(O)C[C@@H](O)CNC(c1ccccc1)c1nnnn1CCCC(=O)N1CCc2ccccc2C1 (mixture of isomers) [(3R)5 ag, Sodium (3R)-4-(((1-(4-(3,4-dihydroisoquinolin-2(1H)-yl)-4-oxobutyl)-1H-tetrazol-5-yl)(phenyl)methyl)amino)-3-hydroxybutanoate]	
68	48.6	O=C(O)C[C@H](O)CNC(c1ccccc1)c1nnnn1CCCC(=O)N1CCc2ccccc2C1 (mixture of isomers) [(3S)5 ag, Sodium (3S)-4-(((1-(4-(3,4-dihydroisoquinolin-2(1H)-yl)-4-oxobutyl)-1H-tetrazol-5-yl)(phenyl)methyl)amino)-3-hydroxybutanoate]	
	> 96.7	CC(NCC(O)CC(=O)O)c1nnnn1CCCC(=O)N1CCc2ccccc2C1 (centres unmarked) [5aa, Sodium 4-((1-(1-(4-(3,4-dihydroisoquinolin-2(1H)-yl)-4-oxobutyl)-1H-tetrazol-5-yl)ethyl)amino)-3-hydrxybutanoate]	
77.8	49.6	O=C(O)C[C@@H](O)CNC(c1cccs1)c1nnnn1CCCC(=O)NCc1ccccc1 (mixture of isomers) [(3R)5bf, Sodium (3R)-4-(((1-(4-(benzylamino)-4-oxobutyl)-1H-tetrazol-5-yl)(thiophen-2-yl)methyl)amino)-3-hydroxybutanoate]	
	> 96.7	COc1cc2c(cc1OC)CN(C(=O)CCCn1nnnc1C(NCC(O)CC(=O)O)C(C)C)CC2 (centres unmarked) [5ca, Sodium 4-((1-(1-(4-(6,7-dimethoxy-3,4-dihydroisoquinolin-2(1H)-yl)-4-oxobutyl)-1H-tetrazol-5-yl)-2-methylpropyl)amino)-3-hydroxybutanoate]	
		CC(C)CC(c1nnnn1CCCC(=O)N1CCc2ccccc2C1)N(Cc1ccccc1)CC(O)CC(=O)[O-].[Na+] (centres unmarked) [16aa, Sodium 4-(benzyl(1-(1-(4-(3,4-dihydroisoquinolin-2(1H)-yl)-4-oxobutyl)-1H-tetrazol-5-yl)-3-methylbutyl)amino)-3-hydroxybutanoate]	low or is not significant
	> 96.7	CC(NCC(O)CC(=O)O)c1nnnn1CCCC(=O)NCc1ccccc1 (centres unmarked) [5ba, Sodium 4-((1-(1-(4-(benzylamino)-4-oxobutyl)-1H-tetrazol-5-yl)ethyl)amino)-3-hydroxybutanoate]	
		CC(C)(C)CC(NCC(O)CC(=O)[O-])c1nnnn1CCCC(=O)N1CCc2ccccc2C1.[Na+] (centres unmarked) [5ae, Sodium-4-((1-(1-(4-(3,4-dihydroisoquinolin-2(1H)-yl)-4-oxobutyl)-1H-tetrazol-5-yl)-3,3-dimethylbutyl)amino)-3-hydroxybutanoate]	low or is not significant
12.2	9.71	CC(C)(C)CC(NC[C@H](O)CC(=O)O)c1nnnn1CCCC(=O)N1CCc2ccccc2C1 (mixture of isomers) [(3R)5ae, Sodium (3R)-4-((1-(1-(4-(3,4-dihydroisoquinolin-2(1H)-yl)-4-oxobutyl)-1H-tetrazol-5-yl)-3,3-dimethylbutyl)amino)-3-hydroxybutanoate]	
	> 96.7	O=C(O)CC(O)CNC(c1cccs1)c1nnnn1CCCC(=O)NCc1ccccc1 (centres unmarked) [5bf, Sodium 4-(((1-(4-(benzylamino)-4-oxobutyl)-1H-tetrazol-5-yl)(thiophen-2-yl)methyl)amino)-3-hydroxybutanoate]	
	> 96.7	O=C(O)CC(O)CNC(c1ccccc1)c1nnnn1CCCC(=O)NCc1ccccc1 (centres unmarked) [5be, Sodium 4-(((1-(4-(benzylamino)-4-oxobutyl)-1H-tetrazol-5-yl)(phenyl)methyl)amino)-3-hydroxybutanoate]	
15	4.45	CC(C)(C)CC(c1nnnn1CCCC(=O)N1CCc2ccccc2C1)N(Cc1ccccc1)C[C@H](O)CC(=O)O (mixture of isomers) [(3R)16ac, Sodium (3R)-4-((1-(1-(4-(3,4-dihydroisoquinolin-2(1H)-yl)-4-oxobutyl)-1H-tetrazol-5-yl)-3,3-dimethylbutyl)(benzyl)amino)-3-hydroxybutanoate]	
51.4	37.2	O=C(O)C[C@H](O)CNC(c1cccs1)c1nnnn1CCCC(=O)N1CCc2ccccc2C1 (mixture of isomers) [(3S)5ah, Sodium (3S)-4-(((1-(4-(3,4-dihydroisoquinolin-2(1H)-yl)-4-oxobutyl)-1H-tetrazol-5-yl)(thiophen-2-yl)methyl)amino)-3-hydroxybutanoate]	
	> 96.7	COc1cc2c(cc1OC)CN(C(=O)CCCn1nnnc1C(NCC(O)CC(=O)O)c1cccs1)CC2 (centres unmarked) [5ce, Sodium 4-(((1-(4-(6,7-dimethoxy-3,4-dihydroisoquinolin-2(1H)-yl)-4-oxobutyl)-1H-tetrazol-5-yl)(thiophen-2-yl)methyl)amino)-3-hydroxybutanoate]	
32.6	29	O=C(O)C[C@@H](O)CNC(c1cccs1)c1nnnn1CCCC(=O)N1CCc2ccccc2C1 (mixture of isomers) [(3R)5ah, Sodium (3R)-4-(((1-(4-(3,4-dihydroisoquinolin-2(1H)-yl)-4-oxobutyl)-1H-tetrazol-5-yl)(thiophen-2-yl)methyl)amino)-3-hydroxybutanoate]	
	> 96.7	CC(C)C(NCC(O)CC(=O)O)c1nnnn1CCCC(=O)NCc1ccccc1 (centres unmarked) [5bb, Sodium 4-((1-(1-(4-(benzylamino)-4-oxobutyl)-1H-tetrazol-5-yl)-2-methylpropyl)amino)-3-hydroxybutanoate]	
